Measurements reported in ChEMBL document CHEMBL4004857, “Synthesis and biological evaluation of novel pyrazolic chalcone derivatives as novel hepatocellular carcinoma therapeutics” (Eur J Med Chem, 2017).
pIC50: −log10 of the molar value. Calls of active or inactive are those of the source. No cut-off for these calls is given here.

These compounds were tested on Huh-7 (assay: Cytotoxicity against human HuH7 cells assessed as growth inhibition after 72 hrs by SRB assay). Conditions: Huh-7, 72 h.
Type: functional, cell-based
Method in brief: (§1)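 Cells seeded at 2000–3000 per well and grown 24 h at 37C, then treated in triplicate with compounds dissolved in DMSO over a 40–0.3 range for 72 h. Cells were fixed with 10% TCA for 1 h, stained with 0.4% SRB in 1% acetic acid, washed with 1% acetic acid and air-dried. Bound dye was solubilized in 10 mM Tris base and read at 515 nm. % inhibition and IC50 were calculated against DMSO-only controls.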
For `COc1ccc(OC)c(C(=O)/C=C/c2cn(-c3ccccc3)nc2-c2ccncc2)c1`, the pIC50 was 5.77.

What follows are compounds tested on MCF7 (assay: Cytotoxicity against human MCF7 cells assessed as growth inhibition after 72 hrs by SRB assay). Conditions: MCF7, 72 h.
Type: functional, cell-based
Method in brief: as §1
`COc1ccc(OC)c(C(=O)/C=C/c2cn(-c3ccccc3)nc2-c2ccncc2)c1` showed a pIC50 of 5.85.

What follows are compounds tested on HCT-116 (assay: Cytotoxicity against human HCT116 cells assessed as growth inhibition after 72 hrs by SRB assay). Conditions: HCT-116, 72 h.
Type: functional, cell-based
Method in brief: as §1
Work on `COc1ccc(OC)c(C(=O)/C=C/c2cn(-c3ccccc3)nc2-c2ccncc2)c1` yielded a pIC50 of 6.05.

Species on record: Homo sapiens
Experiment: Inhibition of tubulin polymerization (unknown origin)
Conditions: not given
For `COc1ccc(OC)c(C(=O)/C=C/c2cn(-c3ccccc3)nc2-c2ccncc2)c1`, the inhibition was “inactive”.

What follows are compounds tested on HepG2 (assay: Cytotoxicity against human HepG2 cells assessed as growth inhibition after 72 hrs by SRB assay). Conditions: HepG2, 72 h.
Type: functional, cell-based
Method in brief: as §1
For `COc1ccc(OC)c(C(=O)/C=C/c2cn(-c3ccccc3)nc2-c2ccncc2)c1`, the pIC50 was 5.32.

These compounds were tested on Mahlavu (assay: Cytotoxicity against human Mahlavu cells assessed as growth inhibition after 72 hrs by SRB assay). Conditions: not given.
Type: functional, cell-based
Method in brief: as §1
For `COc1ccc(OC)c(C(=O)/C=C/c2cn(-c3ccccc3)nc2-c2ccncc2)c1`, the pIC50 was 5.80.

What follows are compounds tested on SNU-475 (assay: Cytotoxicity against human SNU475 cells assessed as growth inhibition after 72 hrs by SRB assay). Conditions: SNU-475, 72 h.
Type: functional, cell-based
Method in brief: as §1
Work on `COc1ccc(OC)c(C(=O)/C=C/c2cn(-c3ccccc3)nc2-c2ccncc2)c1` yielded a pIC50 of 5.70.

The compounds below were run on MCF-12A (assay: Cytotoxicity against human MCF12A cells assessed as growth inhibition after 72 hrs by SRB assay). Conditions: not given.
Type: cell-based
Method in brief: as §1
For `COc1ccc(OC)c(C(=O)/C=C/c2cn(-c3ccccc3)nc2-c2ccncc2)c1`, the pIC50 was 5.52.

Each compound was assayed on MRC5 (assay: Cytotoxicity against human MRC5 cells assessed as growth inhibition after 72 hrs by SRB assay). Conditions: Homo sapiens, MRC5, 72 h; read-out: IC50.
Type: cell-based
Method in brief: as §1
`COc1ccc(OC)c(C(=O)/C=C/c2cn(-c3ccccc3)nc2-c2ccncc2)c1` was tested, and the pIC50 was 5.51.

These compounds were tested on Huh-7 (assay: Growth inhibition of human HuH7 cells at cytotoxic IC100 measured every 10 mins for first 24 hrs and every 30 mins for remaining 48 hrs by RT-CES analysis). Conditions: not given.
Type: functional, cell-based
For `COc1ccc(OC)c(C(=O)/C=C/c2cn(-c3ccccc3)nc2-c2ccncc2)c1`, the “growth inhibition (GI)” value was “Active”.

These compounds were tested on HepG2 (assay: Growth inhibition of human HepG2 cells at cytotoxic IC100 measured every 10 mins for first 24 hrs and every 30 mins for remaining 48 hrs by RT-CES analysis). Conditions: not given.
Type: functional, cell-based
`COc1ccc(OC)c(C(=O)/C=C/c2cn(-c3ccccc3)nc2-c2ccncc2)c1` was tested, and the “growth inhibition (GI)” value was “Active”.

These compounds were tested on Mahlavu (assay: Growth inhibition of human Mahlavu cells at cytotoxic IC100 measured every 10 mins for first 24 hrs and every 30 mins for remaining 48 hrs by RT-CES analysis). Conditions: not given.
Type: functional, cell-based
For `COc1ccc(OC)c(C(=O)/C=C/c2cn(-c3ccccc3)nc2-c2ccncc2)c1`, the “growth inhibition (GI)” value was “Active”.

What follows are compounds tested on SNU-475 (assay: Growth inhibition of human SNU475 cells at cytotoxic IC100 measured every 10 mins for first 24 hrs and every 30 mins for remaining 48 hrs by RT-CES analysis). Conditions: not given.
Type: functional, cell-based
For `COc1ccc(OC)c(C(=O)/C=C/c2cn(-c3ccccc3)nc2-c2ccncc2)c1`, the “growth inhibition (GI)” value was “Active”.

Each compound was assayed on HepG2 (assay: Induction of apoptosis in human HepG2 cells assessed as condensed nuclei at cytotoxic IC100 measured after 48 hrs by DAPI/Annexin-V-Fluos staining based fluorescent microscopic method). Conditions: not given.
Type: functional, cell-based
Method in brief: (§2)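 Cells on coverslips were treated after 24 h in culture and stained 48 h later with Annexin-V-Fluos plus DAPI nuclear stain. Cells were then examined by fluorescence microscopy for Annexin V-positive cells with condensed nuclei.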
In the case of `COc1ccc(OC)c(C(=O)/C=C/c2cn(-c3ccccc3)nc2-c2ccncc2)c1`, the Activity was “Active”.

Each compound was assayed on HepG2 (assay: Induction of apoptosis in human HepG2 cells assessed as condensed nuclei at cytotoxic IC100 measured after 72 hrs by light microscopic method). Conditions: not given.
Type: functional, cell-based
With `COc1ccc(OC)c(C(=O)/C=C/c2cn(-c3ccccc3)nc2-c2ccncc2)c1` the Activity was “Active”.

These compounds were tested on SNU-475 (assay: Induction of apoptosis in human SNU475 cells assessed as condensed nuclei at cytotoxic IC100 measured after 72 hrs by light microscopic method). Conditions: not given.
Type: functional, cell-based
In the case of `COc1ccc(OC)c(C(=O)/C=C/c2cn(-c3ccccc3)nc2-c2ccncc2)c1`, the Activity was “Active”.

These compounds were tested on SNU-475 (assay: Induction of apoptosis in human SNU475 cells assessed as condensed nuclei at cytotoxic IC100 measured after 48 hrs by DAPI/Annexin-V-Fluos staining based fluorescent microscopic method). Conditions: not given.
Type: functional, cell-based
Method in brief: as §2
For `COc1ccc(OC)c(C(=O)/C=C/c2cn(-c3ccccc3)nc2-c2ccncc2)c1`, the Activity was “Active”.

Each compound was assayed on SNU-475 (assay: Induction of apoptosis in human SNU475 cells assessed as PARP cleavage at cytotoxic IC100 measured after 24 hrs by Western blot method). Conditions: not given.
Type: functional, cell-based
In the case of `COc1ccc(OC)c(C(=O)/C=C/c2cn(-c3ccccc3)nc2-c2ccncc2)c1`, the Activity was “Active”.

The compounds below were run on HepG2 (assay: Induction of apoptosis in human HepG2 cells assessed as PARP cleavage at cytotoxic IC100 measured after 24 hrs by Western blot method). Conditions: not given.
Type: functional, cell-based
`COc1ccc(OC)c(C(=O)/C=C/c2cn(-c3ccccc3)nc2-c2ccncc2)c1` was tested, and the Activity was “Active”.

Each compound was assayed on HepG2 (assay: Induction of apoptosis in human HepG2 cells assessed as accumulation at G2/M phase at cytotoxic IC100 measured after 48 hrs by propidium iodide staining based flow cytometry). Conditions: not given.
Type: functional, cell-based
Method in brief: (§3)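 After 24, 48 and 72 h, cells were fixed in ice-cold 70% ethanol for 3 h, stained with propidium iodide, and cell-cycle distribution was read on a MUSE Cell Analyzer.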
`COc1ccc(OC)c(C(=O)/C=C/c2cn(-c3ccccc3)nc2-c2ccncc2)c1` was tested, and the Activity was “Active”.

Each compound was assayed on HepG2 (assay: Induction of apoptosis in human HepG2 cells assessed as accumulation at subG1 phase at cytotoxic IC100 measured after 72 hrs by propidium iodide staining based flow cytometry). Conditions: not given.
Type: functional, cell-based
Method in brief: as §3
With `COc1ccc(OC)c(C(=O)/C=C/c2cn(-c3ccccc3)nc2-c2ccncc2)c1` the Activity was “Active”.

The compounds below were run on SNU-475 (assay: Induction of apoptosis in human SNU475 cells assessed as accumulation at G2/M phase at cytotoxic IC100 measured after 48 hrs by propidium iodide staining based flow cytometry). Conditions: not given.
Type: functional, cell-based
Method in brief: as §3
`COc1ccc(OC)c(C(=O)/C=C/c2cn(-c3ccccc3)nc2-c2ccncc2)c1` was tested, and the Activity was “Active”.

What follows are compounds tested on SNU-475 (assay: Induction of apoptosis in human SNU475 cells assessed as accumulation at subG1 phase at cytotoxic IC100 measured after 72 hrs by propidium iodide staining based flow cytometry). Conditions: not given.
Type: functional, cell-based
Method in brief: as §3
`COc1ccc(OC)c(C(=O)/C=C/c2cn(-c3ccccc3)nc2-c2ccncc2)c1` was tested, and the Activity was “Active”.

The compounds below were run on HepG2 (assay: Induction of apoptosis in human HepG2 cells assessed as decrease in CDK expression level at cytotoxic IC100 measured after 24 hrs by Western blot method). Conditions: not given.
Type: functional
Set-up: scale not given: the % may be the effect or the level left
With `COc1ccc(OC)c(C(=O)/C=C/c2cn(-c3ccccc3)nc2-c2ccncc2)c1` the Activity was 50%.

These compounds were tested on SNU-475 (assay: Induction of apoptosis in human SNU475 cells assessed as decrease in CDK expression level at cytotoxic IC100 measured after 24 hrs by Western blot method). Conditions: not given.
Type: functional, cell-based
For `COc1ccc(OC)c(C(=O)/C=C/c2cn(-c3ccccc3)nc2-c2ccncc2)c1`, the Activity was “Active”.

The compounds below were run against G2/mitotic-specific cyclin-B1 (Homo sapiens) (UniProt P14635) (assay: Inhibition of Cyclin B1 phosphorylation at Ser147 residue in human HepG2 cells at cytotoxic IC100 measured after 24 hrs by Western blot method). Conditions: not given.
G2/mitotic-specific cyclin-B1 (Homo sapiens), sequence (P14635 whole entry): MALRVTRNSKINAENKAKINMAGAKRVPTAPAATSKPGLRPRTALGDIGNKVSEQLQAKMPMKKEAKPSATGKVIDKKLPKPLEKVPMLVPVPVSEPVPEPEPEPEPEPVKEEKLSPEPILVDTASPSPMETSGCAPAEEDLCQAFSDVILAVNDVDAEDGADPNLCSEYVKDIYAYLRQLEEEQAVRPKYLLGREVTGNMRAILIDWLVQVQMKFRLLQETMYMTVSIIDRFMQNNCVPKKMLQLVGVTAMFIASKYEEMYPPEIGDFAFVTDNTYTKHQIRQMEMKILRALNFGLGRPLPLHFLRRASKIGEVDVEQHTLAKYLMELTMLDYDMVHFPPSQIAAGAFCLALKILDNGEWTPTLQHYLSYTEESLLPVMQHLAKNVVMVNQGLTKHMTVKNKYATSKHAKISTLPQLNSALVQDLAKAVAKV
Type: cell-based
In the case of `COc1ccc(OC)c(C(=O)/C=C/c2cn(-c3ccccc3)nc2-c2ccncc2)c1`, the inhibition was 50%.

Each compound was assayed on HepG2 (assay: Induction of apoptosis in human HepG2 cells assessed as decrease in cyclin B1 protein expression level at cytotoxic IC100 measured after 24 hrs by Western blot method). Conditions: not given.
Type: functional, cell-based
`COc1ccc(OC)c(C(=O)/C=C/c2cn(-c3ccccc3)nc2-c2ccncc2)c1` was tested, and the Activity was “Active”.

These compounds were tested on HepG2 (assay: Increase in p21 protein expression in human HepG2 cells at cytotoxic IC100 measured after 24 hrs by Western blot method relative to control). Conditions: not given.
Type: functional
With `COc1ccc(OC)c(C(=O)/C=C/c2cn(-c3ccccc3)nc2-c2ccncc2)c1` the “fold change (FC)” value was 5 - 6.

These compounds were tested on SNU-475 (assay: Increase in p21 protein expression in human SNU475 cells at cytotoxic IC100 measured after 24 hrs by Western blot method relative to control). Conditions: not given.
Type: functional
For `COc1ccc(OC)c(C(=O)/C=C/c2cn(-c3ccccc3)nc2-c2ccncc2)c1`, the “fold change (FC)” value was 2.

The compounds below were run against T1, Retinoblastoma-associated protein (Homo sapiens) (UniProt P06400) (assay: Inhibition of retinoblastoma phosphorylation in human HepG2 cells at cytotoxic IC100 measured after 24 hrs by Western blot method). Conditions: not given.
T1 sequence (whole entry): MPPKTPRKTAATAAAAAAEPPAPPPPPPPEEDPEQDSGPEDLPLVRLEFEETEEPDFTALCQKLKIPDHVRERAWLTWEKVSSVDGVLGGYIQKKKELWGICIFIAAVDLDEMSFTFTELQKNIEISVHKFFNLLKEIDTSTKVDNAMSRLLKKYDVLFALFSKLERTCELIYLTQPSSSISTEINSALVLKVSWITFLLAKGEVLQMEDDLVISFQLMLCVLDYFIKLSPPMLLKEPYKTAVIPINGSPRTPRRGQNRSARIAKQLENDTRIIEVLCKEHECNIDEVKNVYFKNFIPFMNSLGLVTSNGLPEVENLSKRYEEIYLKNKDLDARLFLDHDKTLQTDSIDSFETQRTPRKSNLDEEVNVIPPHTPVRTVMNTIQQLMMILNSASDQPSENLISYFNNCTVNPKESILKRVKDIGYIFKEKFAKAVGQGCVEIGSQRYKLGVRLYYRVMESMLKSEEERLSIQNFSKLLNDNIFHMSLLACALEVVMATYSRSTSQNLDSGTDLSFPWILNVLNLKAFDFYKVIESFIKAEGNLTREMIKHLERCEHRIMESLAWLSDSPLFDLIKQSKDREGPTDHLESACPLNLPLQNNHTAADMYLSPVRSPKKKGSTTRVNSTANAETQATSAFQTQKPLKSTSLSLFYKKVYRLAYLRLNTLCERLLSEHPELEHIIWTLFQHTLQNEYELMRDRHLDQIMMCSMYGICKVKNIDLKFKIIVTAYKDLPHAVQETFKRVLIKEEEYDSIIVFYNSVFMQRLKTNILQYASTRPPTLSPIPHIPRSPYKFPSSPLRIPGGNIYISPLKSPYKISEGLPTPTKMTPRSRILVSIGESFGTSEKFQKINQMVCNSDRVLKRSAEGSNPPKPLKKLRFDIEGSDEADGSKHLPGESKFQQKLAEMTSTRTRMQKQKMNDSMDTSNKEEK
Type: cell-based
`COc1ccc(OC)c(C(=O)/C=C/c2cn(-c3ccccc3)nc2-c2ccncc2)c1` was tested, and the inhibition was “Active”.

The compounds below were run against T1, Retinoblastoma-associated protein (Homo sapiens) (assay: Inhibition of retinoblastoma phosphorylation in human SNU475 cells at cytotoxic IC100 measured after 24 hrs by Western blot method). Conditions: not given.
Type: cell-based
In the case of `COc1ccc(OC)c(C(=O)/C=C/c2cn(-c3ccccc3)nc2-c2ccncc2)c1`, the inhibition was “Active”.
